Measurements of several laboratories.
Protocols differ between the studies behind these lines. Converted amounts (≈) assume the structure as drawn.

SMILES | organism | assay | system | conditions | measurement | value
O=C(Nc1cccc(F)c1)c1ccc(COC(Cn2ccnc2)c2ccc(Cl)cc2Cl)cc1 (stereo not drawn) | Pichia kudriavzevii | microbial growth, broth dilution |  |  | MIC80 | 0.25 µg/mL (≈ 0.516 µM)
CC1=C(Cn2ccnn2)C(=O)c2ccccc2C1=O | Schistosoma mansoni | parasite growth |  | 72 h, larva | IC50 | 1050 nM
CCn1c(=O)c(-c2cc[nH]n2)cc2c(C)nc(N)nc21 | Enterovirus A | viral replication, inhibitor, qPCR | RD, EV71 |  | IC50 | 158 nM
O=C(Nc1ccc(Br)cc1)c1ccc(COC(Cn2ccnc2)c2ccc(Cl)cc2Cl)cc1 (stereo not drawn) | Pichia kudriavzevii | microbial growth, broth dilution |  |  | MIC80 | 0.06 µg/mL (≈ 0.11 µM)
O=C1/C(=C/c2ccc3ccccc3c2O)NC(=S)N1c1ccccc1 | Fusarium solani | microbial growth, broth dilution |  |  | MIC | 20 µg/mL (≈ 57.7 µM)
CCON=C1C=CC(=C(C#N)c2ccccc2)C=C1 | Pichia kudriavzevii | microbial growth, broth dilution | ATCC14243 | 48 h | MIC | 256 µg/mL (≈ 1020 µM)
O=C(Nc1cccc(Cl)c1)c1ccc(COC(Cn2ccnc2)c2ccc(Cl)cc2Cl)cc1 (stereo not drawn) | Pichia kudriavzevii | microbial growth, broth dilution |  |  | MIC80 | 0.25 µg/mL (≈ 0.499 µM)
COc1cc(NC(=O)Cn2ccc3ccc(-c4nnc(C)o4)cc32)cc(OC)c1OC | Plasmodium knowlesi | parasite growth, SYBR Green |  | 30 h, blood stage | EC50 | 200 to 660 nM
C[C@@H]1[C@H](O)[C@@H](C)/C=C/C=C/C=C/C=C/C=C/C=C/C=C/[C@H](O[C@@H]2O[C@H](C)[C@@H](O)[C@H](N)[C@@H]2O)C[C@@H]2O[C@](O)(C[C@@H](O)C[C@@H](O)[C@H](O)CC[C@@H](O)C[C@@H](O)CC(=O)O[C@H]1C)C[C@H](O)[C@H]2C(=O)O | Pichia kudriavzevii | microbial growth, broth dilution | ATCC14243 | 48 h | MIC | 2 µg/mL (≈ 2.16 µM)
O=C(Nc1cccc(Br)c1)c1ccc(COC(Cn2ccnc2)c2ccc(Cl)cc2Cl)cc1 (stereo not drawn) | Pichia kudriavzevii | microbial growth, broth dilution |  |  | MIC80 | 0.06 µg/mL (≈ 0.11 µM)
CC1=C(Cc2cn(CCN3CCNCC3)nn2)C(=O)c2ccccc2C1=O | Schistosoma mansoni | parasite growth |  | 72 h, larva | IC50 | 1670 nM
O=C(Nc1ccc(F)cc1)c1ccc(COC(Cn2ccnc2)c2ccc(Cl)cc2Cl)cc1 (stereo not drawn) | Pichia kudriavzevii | microbial growth, broth dilution |  |  | MIC80 | 0.06 µg/mL (≈ 0.124 µM)
CC1=C(Cn2cncn2)C(=O)c2ccccc2C1=O | Schistosoma mansoni | parasite growth |  | 72 h, larva | IC50 | 900 nM
O=C(Nc1cccc2ccccc12)c1ccc(COC(Cn2ccnc2)c2ccc(Cl)cc2Cl)cc1 (stereo not drawn) | Pichia kudriavzevii | microbial growth, broth dilution |  |  | MIC80 | 16 µg/mL (≈ 31 µM)
C#CCOC(=O)ON=C1C=CC(=C(C#N)c2ccccc2)C=C1 | Pichia kudriavzevii | microbial killing, broth dilution | ATCC14243 | 48 h | MFC | 32 µg/mL (≈ 105 µM)
CC1=C(Cn2cnc([N+](=O)[O-])n2)C(=O)c2ccccc2C1=O | Schistosoma mansoni | parasite growth |  | 72 h, larva | IC50 | 860 nM
CC(=O)ON=C1C=CC(=C(C#N)c2ccccc2)C=C1 | Pichia kudriavzevii | microbial growth, broth dilution | ATCC14243 | 48 h | MIC | 16 µg/mL (≈ 60.5 µM)
CC1=C(Cc2cn(CCN3CCN(C(=O)OC(C)(C)C)CC3)nn2)C(=O)c2ccccc2C1=O | Schistosoma mansoni | parasite growth |  | 72 h, larva | IC50 | 1890 nM
N#CC(=C1C=CC(=NOC(=O)OCc2ccccc2)C=C1)c1ccccc1 | Pichia kudriavzevii | microbial killing, broth dilution | ATCC14243 | 48 h | MFC | 256 µg/mL (≈ 718 µM)
COc1ccc(NC(=O)c2ccc(COC(Cn3ccnc3)c3ccc(Cl)cc3Cl)cc2)cc1 (stereo not drawn) | Pichia kudriavzevii | microbial growth, broth dilution |  |  | MIC80 | 0.125 µg/mL (≈ 0.252 µM)
CC1=C(Cc2cn(CCO)nn2)C(=O)c2ccccc2C1=O | Schistosoma mansoni | parasite growth |  | 72 h, larva | IC50 | 1440 nM
C=CC(=O)ON=C1C=CC(=C(C#N)c2ccccc2)C=C1 | Pichia kudriavzevii | microbial growth, broth dilution | ATCC14243 | 48 h | MIC | 16 µg/mL (≈ 57.9 µM)
CC1=C(Cn2cc(CN3CCNCC3)nn2)C(=O)c2ccccc2C1=O | Schistosoma mansoni | parasite growth |  | 72 h, larva | IC50 | 930 nM
C#CCON=C1C=CC(=C(C#N)c2ccccc2)C=C1 | Pichia kudriavzevii | microbial killing, broth dilution | ATCC14243 | 48 h | MFC | 64 µg/mL (≈ 246 µM)
